Reference: publication PMC12900291 (European journal of medicinal chemistry, 2025)
Several values for one entry are separate records, joined by “and”; a condition that tells them apart may be missing. Equal entries are not always repeated.

Key:
[1] = molecular target: T1, SERCA2a (Sus scrofa, UniProt P11607); test: NADH-coupled enzyme-linked Ca2+-ATPase activity assay in cardiac SR vesicles; type: biochemical, porcine; conditions: for Max increase (%): vs no compound
[2] = Intrinsic clearance; type: in vitro ADME, human; conditions: for Thalf: human liver S9 0.5 mg/mL, 1 μM compound, NADPH, 37 °C; for microsomal CLint at 1 μM: human, liver S9 fraction, pH 7.4
[3] = molecular target: T1, SERCA2a; test: oxalate-based Ca2+-uptake; type: biochemical, porcine; conditions: cardiac SR
Summary of the method: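 Porcine left-ventricular SR vesicles (30 μg/mL) were prepared by differential centrifugation. Buffer: 50 mM MOPS, 100 mM KCl, 30 mg/mL sucrose, 10 mM potassium oxalate, 2 μM Fluo-4, free Ca2+ at pCa 8.0, 6.2 or 5.4, test compound 0.048–50 μM (two-fold series). Incubation 20 min at 22 °C, dark; 5 mM MgATP start; Fluo-4 decrease (ex 485/em 520 nm) tracked 15 min. Basal pCa 8.0 rate subtracted; Hill fit gives EC50 and % effect.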

[4] = Ca2+-ATPase activity, [Ca2+]MAX (pCa 5.4), mean±SD, n=4-6
[5] = Ca2+-ATPase [Ca2+]MAX EC50 (μM), [Ca2+]MAX (pCa 5.4), cardiac SR
[6] = Ca2+-ATPase [Ca2+]MID EC50 (μM), [Ca2+]MID (pCa 6.2), cardiac SR
[7] = Ca2+-Uptake [Ca2+]MAX EC50 (μM), [Ca2+]MAX (pCa 5.4)
[8] = Ca2+-Uptake [Ca2+]MID EC50 (μM), [Ca2+]MID (pCa 6.2)

T1 sequence (P11607 1-997 isoform P11607-2): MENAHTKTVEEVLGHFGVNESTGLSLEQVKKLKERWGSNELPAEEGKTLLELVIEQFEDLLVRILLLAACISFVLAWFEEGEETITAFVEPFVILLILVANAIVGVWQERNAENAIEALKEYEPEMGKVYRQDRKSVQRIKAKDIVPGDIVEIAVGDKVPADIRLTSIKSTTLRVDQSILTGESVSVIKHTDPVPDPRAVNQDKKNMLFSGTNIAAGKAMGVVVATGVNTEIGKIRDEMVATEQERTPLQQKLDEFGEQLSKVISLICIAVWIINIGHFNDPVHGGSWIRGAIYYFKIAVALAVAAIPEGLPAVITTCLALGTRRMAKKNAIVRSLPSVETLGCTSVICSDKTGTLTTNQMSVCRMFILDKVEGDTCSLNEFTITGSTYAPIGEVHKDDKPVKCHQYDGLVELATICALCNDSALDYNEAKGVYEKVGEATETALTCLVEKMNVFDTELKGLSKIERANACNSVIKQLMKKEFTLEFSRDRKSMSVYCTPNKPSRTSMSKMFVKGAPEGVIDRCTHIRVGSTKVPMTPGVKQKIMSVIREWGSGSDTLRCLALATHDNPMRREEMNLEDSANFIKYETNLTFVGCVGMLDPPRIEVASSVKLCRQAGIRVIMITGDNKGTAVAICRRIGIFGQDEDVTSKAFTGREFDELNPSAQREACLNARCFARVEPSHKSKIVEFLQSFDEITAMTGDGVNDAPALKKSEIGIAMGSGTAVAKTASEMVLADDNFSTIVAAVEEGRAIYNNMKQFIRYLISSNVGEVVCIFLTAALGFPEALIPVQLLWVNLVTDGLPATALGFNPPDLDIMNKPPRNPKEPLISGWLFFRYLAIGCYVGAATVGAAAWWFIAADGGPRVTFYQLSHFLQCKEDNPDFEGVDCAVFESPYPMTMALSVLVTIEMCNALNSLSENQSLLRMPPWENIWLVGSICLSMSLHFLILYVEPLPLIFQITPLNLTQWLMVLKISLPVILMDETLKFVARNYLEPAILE

| SMILES | Max increase (%) [1, 4] | other results |
| --- | --- | --- |
| CCCN(Cc1ccccc1OC)C(=O)c1scc(C)c1C [Compound 2, N-(2-Methoxybenzyl)-3,4-dimethyl-N-propylthiophene-2-carboxamide] | 47±7.1% | – |
| CCCN(Cc1ccccc1OC)C(=O)c1cc(C)cs1 [Compound 3, N-(2-Methoxybenzyl)-4-methyl-N-propylthiophene-2-carboxamide] | 45±9.2% | – |
| CCCN(Cc1ccccc1OC)C(=O)c1cccs1 [Compound 4, N-(2-Methoxybenzyl)-N-propylthiophene-2-carboxamide] | 30±14% | – |
| CCCN(Cc1ccccc1OC)C(=O)c1ccsc1 [Compound 5, N-(2-Methoxybenzyl)-N-propylthiophene-3-carboxamide] | 29±8.4% | – |
| CCCN(Cc1ccccc1OC)C(=O)c1ccc(Cl)s1 [Compound 6, 5-Chloro-N-(2-methoxybenzyl)-N-propylthiophene-2-carboxamide] | 37±9.4% | – |
| CCCN(Cc1ccccc1OC)C(=O)c1cc2ccccc2s1 [Compound 7, N-(2-Methoxybenzyl)-N-propylbenzo[b]thiophene-2-carboxamide] | 76% and 76±19% | – |
| CCCN(Cc1ccccc1OC)C(=O)c1ccccc1C [Compound 9, N-(2-Methoxybenzyl)-2-methyl-N-propylbenzamide] | 28±10% | – |
| CCCN(Cc1ccccc1OC)C(=O)c1cccc(C)c1 [Compound 10, N-(2-Methoxybenzyl)-3-methyl-N-propylbenzamide] | 59±13% | – |
| CCCN(Cc1ccccc1OC)C(=O)c1ccc(C)cc1 [Compound 11, N-(2-Methoxybenzyl)-4-methyl-N-propylbenzamide] | 61±7.0% | – |
| CCCN(Cc1ccccc1OC)C(=O)c1ccccc1F [Compound 12, 2-Fluoro-N-(2-methoxybenzyl)-N-propylbenzamide] | 40±10% | – |
| CCCN(Cc1ccccc1OC)C(=O)c1cccc(F)c1 [Compound 13, 3-Fluoro-N-(2-methoxybenzyl)-N-propylbenzamide] | 53±17% | – |
| CCCN(Cc1ccccc1OC)C(=O)c1ccc(F)cc1 [Compound 14, 4-Fluoro-N-(2-methoxybenzyl)-N-propylbenzamide] | 55±11% | – |
| CCCN(Cc1ccccc1OC)C(=O)c1ccccc1Cl [Compound 15, 2-Chloro-N-(2-methoxybenzyl)-N-propylbenzamide] | 35±10% | – |
| CCCN(Cc1ccccc1OC)C(=O)c1cccc(Cl)c1 [Compound 16, 3-Chloro-N-(2-methoxybenzyl)-N-propylbenzamide] | 61±9.4% | – |
| CCCN(Cc1ccccc1OC)C(=O)c1ccc(Cl)cc1 [Compound 17, 4-Chloro-N-(2-methoxybenzyl)-N-propylbenzamide] | 64±7.6% | – |
| CCCN(Cc1ccccc1OC)C(=O)c1ccccc1OC [Compound 18, 2-Methoxy-N-(2-methoxybenzyl)-N-propylbenzamide] | 27±9.3% | – |
| CCCN(Cc1ccccc1OC)C(=O)c1cccc(OC)c1 [Compound 19, 3-Methoxy-N-(2-methoxybenzyl)-N-propylbenzamide] | 45±14% | – |
| CCCN(Cc1ccccc1OC)C(=O)c1ccccc1C(F)(F)F [Compound 20, N-(2-Methoxybenzyl)-N-propyl-2-(trifluoromethyl)benzamide] | 51% and 51±17% | – |
| CCCN(Cc1ccccc1OC)C(=O)c1cccc(Br)c1 [Compound 22, 3-Bromo-N-(2-methoxybenzyl)-N-propylbenzamide] | 46±5.5% | Thalf [2]: 23.8 min; microsomal CLint at 1 μM [2]: 56 ± 9 µL/min/mg; EC50 [1, 5]: 1.5 ± 0.31 µM; EC50 [1, 6]: 1.4 ± 0.8 µM; EC50 [3, 7]: 0.36 ± 0.14 µM; EC50 [3, 8]: 12.4 ± 8.4 µM; Ca2+-Uptake [Ca2+]MAX % effect ([3]; [Ca2+]MAX (pCa 5.4)): 11±3.8%; Ca2+-Uptake [Ca2+]MAX EC50 (μM) ([3]; [Ca2+]MAX (pCa 5.4)): decreased |
| CCCN(Cc1ccccc1OC)C(=O)c1ccc(Br)c(Br)c1 [Compound 23, 3,4-Dibromo-N-(2-methoxybenzyl)-N-propylbenzamide] | 28±8.1% | Thalf [2]: 15.3 min; microsomal CLint at 1 μM [2]: 79 ± 19 µL/min/mg; EC50 [1, 5]: 0.9 ± 0.38 µM; EC50 [1, 6]: 15.3 ± 4.1 µM; Max decrease (%) [1, 4]: 28±9.0%; Ca2+-ATPase [Ca2+]MAX % effect ([1]; [Ca2+]MAX (pCa 5.4), cardiac SR): 28±8.1%; EC50 [3, 7]: > 50 µM; EC50 [3, 8]: 9.2 ± 1.5 µM |
